Data on 41 compounds can be found in PubChem BioAssay AID2052 (NMMLSC, 2009).

Screen size: about 330,000 compounds; about 220 (0.067%) were called active.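 Rule for the calls: active = response, share of CD8 T cells binding vesicles, and their 90th percentile fluorescence all below set limits (cut at about 80% in these data, passing the limit was not always enough); inactive = the rest, inconclusive results apart.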 The sample as a whole holds a higher share of actives than the screen did.

The experiment can be described thus: murine CD8 T cell vesicle adhesion modulation – mouse 2C CD8+ T cells, flow cytometry, primary screen (AID 2052).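 For double positive events: binding gate set so that unloaded-vesicle control wells show 10% double positive cells.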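 For response (vesicle binding): values below 100% mean blocked vesicle binding to the CD8+ T cells.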 Conditions: 2C CD8+ T cell-vesicle binding, at 7 µM, stronger effect = lower value; double positive events: measured here: CD8+ vesicle-bound cell fraction. In outline: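 Material: murine 2C transgenic CD8+ T lymphocytes / Also added: QL9-peptide-loaded Drosophila micro-vesicles bearing Ld, ICAM-1 and B7-1 / Schedule: binding step 1.5 h, 37 °C, antibody labelling 20 min, ice / Signal: flow cytometry, PE anti-B7-1 (FL2) versus Alexa647 anti-CD8 (FL8), PFA-fixed / Evaluation: percent CD8+ FL2 mean versus row control / Benchmarks: naked versus QL9-loaded vesicles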
For the compound `O=C1C=C(NCCNc2c(F)c(F)c(CO)c(F)c2F)CCC1`, the double positive events is 42.6% and the response (vesicle binding) was 169% (inactive).

Turning to `O=C(NCc1cccnc1)c1ccccc1NC(=O)c1c(F)cccc1F`, the double positive events was found to be 21.9% and the response (vesicle binding) was 104% (inactive).

In the case of `CSc1ccccc1C(=O)OCC(=O)N1CCN(C(C)=O)CC1`, the double positive events amounted to 34.9% and the response (vesicle binding) was 823% (inactive).

For `COCCN1C2=C(COC(C)(C)C2)C(=S)NC1c1ccccc1` (configuration not stated), the double positive events was found to be 26.4% and the response (vesicle binding) is 676% (inactive).

Turning to `OCC(CO)(CO)NCc1ccc(-c2ccccc2)cc1`, the double positive events was 35.7% and the response (vesicle binding) is 0% (inactive).

For `O=C(O)c1ccccc1-c1ccccc1C(=O)NCCc1ccccc1`, the double positive events stood at 29.9% and the response (vesicle binding) is 437% (inactive).

As for `COc1cc(NC(=S)NNC(=O)CC(C)C)c(OC)cc1Cl`, the double positive events is 66.1% and the response (vesicle binding) was 458% (inactive).

On to `CCN(CC(=O)Nc1c(F)cccc1F)C(=O)CN1c2cccc3cccc(c23)S1(=O)=O`, for which the double positive events came out at 43.4% and the response (vesicle binding) was 247% (inactive).

For the compound `Cn1nnnc1NCc1ccc(Cl)c(Cl)c1`, the double positive events is 43.7% and the response (vesicle binding) is 445% (inactive).

With `COC(=O)[C@@H]1CC(O)CN1C(=O)C12CC3CC(CC(C3)C1)C2` (some centres not stated), the double positive events is 52.2% and the response (vesicle binding) was 228% (inactive).

For `COc1ccccc1C(=O)NC(CCSC)C(=O)NNC(=O)c1csc(N2CCOCC2)n1` (configuration not stated), the double positive events stood at 27.1% and the response (vesicle binding) is 242% (inactive).

As for `CS(=O)(=O)N1CCc2cc(C(=O)Nc3ccccc3Br)ccc21`, the double positive events was 35.6% and the response (vesicle binding) is 198% (inactive).

In the case of `CCc1nc2ccccc2c(C(=O)OC2CCCCC2=O)c1C` (configuration not stated), the double positive events came out at 48.4% and the response (vesicle binding) was 288% (inactive).

For `O=C(COC(=O)CC1CC2CCC1C2)NC(=O)NC1CCCC1` (configuration not stated), the double positive events is 20.7% and the response (vesicle binding) is 248% (inactive).

In the case of `O=C(NCc1ccncc1)C1CCCN(S(=O)(=O)c2ccc(Br)cc2)C1` (configuration not stated), the double positive events is 50.3% and the response (vesicle binding) is 342% (inactive).

In the case of `COc1ccc(NC(C(=O)Nc2cccc(C(C)=O)c2)c2ccccc2)cc1` (configuration not stated), the double positive events was 36% and the response (vesicle binding) was 198% (inactive).

Turning to `Cc1ccc(NC(=O)CN(C)S(=O)(=O)c2cnc[nH]2)cc1C`, the double positive events was found to be 18.7% and the response (vesicle binding) is 261% (inactive).

Regarding `C/C(=N\N(C)C)c1ccc(OCCOc2ccc([N+](=O)[O-])cc2)cc1`, the double positive events stood at 36.6% and the response (vesicle binding) was 389% (inactive).

Turning to `Cc1cc(Br)ccc1NC(=O)CN(C)C(=O)CN1C(=O)NC2(CCCC2)C1=O`, the double positive events came to 8.3% and the response (vesicle binding) is 215% (inactive).

For the compound `CC1CCc2sc(C(=O)NCC(c3ccco3)N3CCCCC3)cc2C1` (configuration not stated), the double positive events stood at 29.9% and the response (vesicle binding) is 209% (inactive).

With `CCOC(=O)C(=CNNc1ccsc1C(=O)OC)C(=O)OCC`, the double positive events worked out at 17.6% and the response (vesicle binding) was 541% (inactive).

As to `CCN1CCN(C(=O)c2cc3cc4ccc(OC)cc4nc3s2)CC1`, the double positive events worked out at 24.6% and the response (vesicle binding) was 601% (inactive).

As to `Cc1nn(Cc2ccc(C(=O)N3N=C(C(F)F)CC3(O)C(F)F)cc2)c(C)c1[N+](=O)[O-]` (configuration not stated), the double positive events was determined as 36.3% and the response (vesicle binding) was 446% (inactive).

On to `CSc1nnc(SCc2nc3sc(C(=O)O)c(C)c3c(=O)[nH]2)s1`, for which the double positive events worked out at 37.4% and the response (vesicle binding) was 501% (inactive).

As to `CSc1sc(C(=O)NNC(=O)c2ccc(Cl)cc2)c2c1C=CCC2`, the double positive events turned out to be 57.7% and the response (vesicle binding) is 168% (inactive).

`CN1C(=O)/C(=C/C=C2\SCCN2C)OC1=S`: the double positive events came to 25.3% and the response (vesicle binding) was 177% (inactive).

`O=S(=O)(Nc1ccc(Cl)cn1)c1cnc(Cl)c(Br)c1`: the double positive events was 15.2% and the response (vesicle binding) was 0% (inactive).

With `CCCCn1c(N)c(N2CCOCC2)c(=O)n(CC(=O)NCCc2ccccc2)c1=O`, the double positive events was 52.1% and the response (vesicle binding) was 370% (inactive).

In the case of `CCOC(CNC(=O)C1CCN(S(=O)(=O)c2ccc3nc4c(c(C(=O)O)c3c2)CC(C)CC4)CC1)OCC` (configuration not stated), the double positive events was 3.9% and the response (vesicle binding) was 171% (inactive).

With `CC(=O)c1cccc(NC(=O)CN2C(=O)c3cccnc3Oc3ccc(Cl)cc32)c1`, the double positive events was 54.8% and the response (vesicle binding) was 668% (inactive).

`COC(=O)c1ccc(C2NC(=O)NC(C)=C2C(=O)N(C)C)cc1` (configuration not stated): the double positive events is 31.3% and the response (vesicle binding) is 393% (inactive).

`COc1cc(OC)c(-n2cc(-c3ccc(Cl)cc3)[nH]c2=O)cc1Cl`: the double positive events worked out at 39.5% and the response (vesicle binding) is 546% (inactive).

Consider `O=C(Nc1ccc(N2CCCCC2)cc1)c1cc(S(=O)(=O)N2CCOCC2)ccc1F`, for which the double positive events came to 40.6% and the response (vesicle binding) was 316% (inactive).

Regarding `COc1cccc(NC(=O)COc2cc(C)cc3oc(=O)cc(C)c23)c1`, the double positive events came to 34.7% and the response (vesicle binding) was 510% (inactive).

Regarding `CO/N=C/c1ccc(N2CCN(C(=O)c3cccc(Cl)c3)CC2)c([N+](=O)[O-])c1`, the double positive events turned out to be 24.8% and the response (vesicle binding) is 143% (inactive).

As to `C=CC[C@@H](CC(=O)N[C@@H](CO)Cc1ccccc1)C(=O)NCCOC(=O)[C@@H](CC=C)CC(=O)OC(C)(C)C`, the double positive events stood at 13.7% and the response (vesicle binding) was 321% (inactive).

In the case of `O=C1C(=O)N(CCN2CCOCC2)C(c2cccc(Cl)c2)/C1=C(/O)c1ccc2c(c1)OCO2` (configuration not stated), the double positive events was found to be 10.1% and the response (vesicle binding) is 653% (inactive).

In the case of `CC1=C(C(N)=O)C(c2sccc2C)n2nnnc2N1` (configuration not stated), the double positive events stood at 23.4% and the response (vesicle binding) was 292% (inactive).

`CC1CCN(c2ccc(S(=O)(=O)Nc3cc(C(=O)O)cc(C(=O)O)c3)cc2[N+](=O)[O-])CC1`: the double positive events is 24.9% and the response (vesicle binding) is 234% (inactive).

On to `CCNC(=O)Nc1ccc(S(=O)(=O)Nc2cnc(C)nc2C)cc1`, for which the double positive events came out at 18.1% and the response (vesicle binding) is 230% (inactive).

As to `C1=C(N2CCOCC2)/C(=C/c2nc3ccccc3[nH]2)CC1`, the double positive events turned out to be 33.6% and the response (vesicle binding) is 242% (inactive).
